T cell HTS: modulators of CD8 T cell-vesicle binding, primary screen, mouse 2C CD8+ T cells, flow cytometry. response (vesicle binding), % at 7 µM. 330,000 compounds, 0.068% hits. 2C CD8+ T cell-vesicle binding; hits give low values;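 active means response, share of CD8 T cells binding vesicles, and their 90th percentile fluorescence all below set limits, cut at about 80% in these data, passing the limit was not always enough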;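 further: values below 100% mean blocked vesicle binding to the CD8+ T cells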
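Benchmarks: naked versus QL9-loaded vesicles / Assay system: purified 2C TCR transgenic mouse naive CD8+ T cells / Technique: high-throughput flow cytometry with anti-B7-1 and anti-CD8 staining / Timing: Cell–vesicle co-incubation 1.5 h at 37 °C, staining 20 min on ice / Read-out: percent CD8+ FL2 mean versus row control / Probe or stimulus: QL9-loaded Drosophila micro-vesicles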
Mot1-301 SUMO: yeast Mot1-301 growth rescue at high temperature, primary screen, SUMOylation pathway inhibitor project, S. cerevisiae, ATP luminescence, 38.5C. S. cerevisiae Mot1-301 growth rescue; percent above DMSO median, 100 means doubled. growth rescue, % at 18.8 µM. 320,000 compounds, 1% hits. AID 2716, 2010;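 active means every valid replicate shows activation above 250% relative to neutral control wells; inactive means the rest, any valid replicate at or below 250%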;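 further: OY570 slx delta 5 strain wells were the positive control but not used for scaling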
HIF act: HIF pathway transcriptional activators, primary screen, cell-based, U2OS HRE-luciferase, luminescence; U2OS HRE-luciferase reporter; normalized: DMSO 0%, desferrioxamine 100%; activation, % at 7.5 µM (by protocol); 300,000 compounds, 0.32% hits;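 active means mean activation of at least 10% of the iron chelator positive control signal, with at least half of replicates also reaching 10%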
GASC-1 inh: inhibitors of GASC-1 histone demethylase, primary screen, biochemical, fluorescence, DELFIA europium | Lysine-specific demethylase 4C (Homo sapiens), Q9H3R0 | GST-JMJD2C(1-420) H3K9me3 demethylation | inhibition, % at 2.35 µM | 330,000 compounds, 0.069% hits | AID 2099, 2009;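 active means more than half of a compound's replicate wells show inhibition beyond 50%, single wells judged on their own value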;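 further: signal counts dimethyl H3K9 product captured on neutravidin plate; 0% = median of DMSO wells and 100% = 0.3 times that DMSO median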
Target sequence (Q9H3R0 1-420 limits assumed): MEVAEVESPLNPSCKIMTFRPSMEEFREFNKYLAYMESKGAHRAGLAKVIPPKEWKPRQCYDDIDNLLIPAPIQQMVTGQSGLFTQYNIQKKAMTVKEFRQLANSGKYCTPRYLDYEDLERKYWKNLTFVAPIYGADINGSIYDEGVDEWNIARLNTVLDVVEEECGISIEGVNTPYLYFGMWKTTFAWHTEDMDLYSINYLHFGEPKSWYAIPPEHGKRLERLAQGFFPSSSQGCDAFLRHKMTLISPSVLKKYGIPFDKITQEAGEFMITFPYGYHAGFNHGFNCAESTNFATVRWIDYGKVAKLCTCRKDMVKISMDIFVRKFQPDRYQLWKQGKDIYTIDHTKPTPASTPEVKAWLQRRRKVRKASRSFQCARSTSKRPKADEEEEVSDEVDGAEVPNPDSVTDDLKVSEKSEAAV
Mot1 SUMO dose: growth restoration of Mot1-301 yeast on galactose, dose response, SUMO pathway inhibitor project, whole organism, S. cerevisiae, ATP luminescence, cherry-picked samples | shares compounds with Mot1-301 SUMO | S. cerevisiae Mot1-301 galactose growth, 24 h; -100 = growth of slx-deleted rescue strain | growth activity, percent, % at 42 µM | 2,300 tested, under 10 active | AID 493004, 2010;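 active means Signal drops as the depositor expects, and the fitted half-maximal dose is no more than ten times the top valid tested dose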;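 further: more negative values mean stronger growth rescue toward the control strain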
An asterisk follows results filed as active; i = inactive; ? = inconclusive; / = not tested or not shown; + = active, no number; [ ] = dose if it differs, or a comment. This is a sample that favours compounds with a hit; in the whole collection about 1.4% have one here.

SMILES | T cell HTS | Mot1-301 SUMO | HIF act | GASC-1 inh | Mot1 SUMO dose
Cc1cccc(C)c1NC(=S)N1CC(C)OC(C)C1 (centres undefined) | 202 | -3 | -1 | -7 | /
COc1ccccc1CN1CC(C(=O)NCc2nccn2C)CCC1=O (centres undefined) | 341 | -9 | 0 | 8 | /
CC(C)(C)c1ccc(C(=O)NCCC(=O)N2CCN(c3ncccn3)CC2)cc1 | i | 552* | 0 | -10 | 0
Oc1ccc(CN2CCN(c3ccccc3)CC2)c2cccnc12 | 182 | 0 | 4 | -35 | /
Cc1ccc(CNC(=O)C(NS(=O)(=O)c2ccc3nc(C)sc3c2)C(C)C)cc1 (centres undefined) | 494 | 4 | / | -13 | /
CCOc1cccc2sc(N(CCN(CC)CC)C(=O)c3cccc([N+](=O)[O-])c3)nc12 | 222 | -19 | / | 0 | /
O=C1CN(C(=O)COC(=O)CCC(=O)c2ccc(F)cc2)c2ccccc2N1 | 346 | 1 | / | 14 | /
CCC(COC)NC(=O)c1ccc(OC)c(OC2CCN(C(C)=O)CC2)c1 (centres undefined) | 151 | 0 | -2 | -2 | /
O=C(CSc1ccc(Br)cc1)Nc1ccccc1N1CCOCC1 | 382 | 722* | 0 | -1 | 0
CSc1ccc(CCNC(=O)c2nn(C)c3c2CS(=O)(=O)c2ccccc2-3)cc1 | 408 | 0 | -1 | -16 | /
Cc1nn(CC(=O)Nc2nnc(C(C)C)s2)c(=O)c2ccccc12 | 247 | -3 | 0 | 4 | /
COc1ccc(/C=N\NC(=O)c2cc(OCC(F)(F)F)ccc2OCC(F)(F)F)cc1 | 355 | 797* | 1 | -8 | 0
Cc1c(C(=O)Nc2cccc(F)c2)cnn1-c1ccccc1 | 201 | 805* | -6 | -20 | -1
CC1(C)CC(=O)C(CC(=O)Nc2cc(C(F)(F)F)ccc2Cl)C(=O)C1 | 300 | / | 0 | -4 | /
Clc1ccc(CSc2nnc(CN3CCOCC3)n2-c2ccccc2)cc1Cl | 294 | 588* | 0 | -1 | 0
O=C(O)/C=C/c1cnn(-c2ccccc2)c1 | / | / | ? | 17 | /
COc1ccc(-c2nnc(-c3cc4c(ccc5ccccc54)oc3=O)o2)cc1 | 304 | 574* | ? | -1 | 0
O=C(c1ccc(COc2ccccc2Cl)o1)N1CCN(Cc2ccc3c(c2)OCO3)CC1 | 232 | -9 | 0 | -8 | /
COCCn1c(-c2ccc(Cl)cc2)cnc1SCC(=O)NCCc1ccc(OC)c(OC)c1 | 308 | 473* | 0 | -3 | 0
Cc1cnc(C(=O)OC(C(=O)c2c[nH]c3ccccc23)c2ccccc2)cn1 (centres undefined) | 352 | 533* | 0 | 4 | 0
CCN(CC(=O)NCc1ccc(Cl)cc1)C(=O)/C=C/c1ccc(C#N)cc1 | 262 | 821* | 0 | 13 | 1
COc1ccc(CCNC(=O)c2ccc([N+](=O)[O-])cc2Cl)cc1OC | 392 | 11 | 0 | 9 | /
CCCN(CC(=O)Nc1ccccc1C)C(=O)C1CC(=O)N(Cc2ccccc2)C1 (centres undefined) | 384 | -15 | 1 | -29 | /
CC(NC(=O)CCCc1ccccc1)c1ccncc1 (centres undefined) | 208 | 0 | 1 | 0 | /
CCOc1ccc(N(C(=O)C2CCCO2)C2C=CS(=O)(=O)C2)cc1 (centres undefined) | 252 | 814* | -1 | -1 | 0
SMILES | T cell HTS | Mot1-301 SUMO | HIF act | GASC-1 inh | Mot1 SUMO dose
CCC(=O)N1CCc2cc(S(=O)(=O)NCCC(=O)N3CCN(c4ccccc4)CC3)ccc21 | 260 | 4 | 0 | 1 | /
CCN1CCN(c2cc(C)c3cc(NC(=S)N4CCN(c5ccccc5)CC4)ccc3n2)CC1 | 96 | 127 | 2 | -8 | /
Cc1ccc2c(c1)cc(CN(CCc1ccccc1)C(=O)N1CCOCC1)c1nnnn12 | 462 | 0 | -1 | 2 | /
CCOc1ccc(C(=O)Nc2ccc(C(F)(F)F)n(C)c2=O)cc1 | 270 | + | 0 | -1 | 0
Cc1cc(C)c(C(=O)N2CCC(N3CCC(C(=O)NC(C)C)CC3)CC2)o1 | 253 | 2 | -1 | -7 | /
COc1ccc(-n2c(SCC(=O)NCC3CCCO3)nc3c(c2=O)SCC3)cc1OC (centres undefined) | 488 | 672* | 0 | 0 | 0
CCOc1ccc(C)cc1S(=O)(=O)n1nc(C)cc1C | 104 | 477* | 0 | -6 | 0
CC(CCc1ccccc1)NC(=O)CN1CCN(c2ccccc2)CC1 (centres undefined) | 262 | 33 | 0 | -27 | /
COc1ccc(CN2CC(=O)N(c3ccccc3C)C2=S)cc1OC | 107 | 672* | -1 | -11 | -1
O=C(COc1cc2oc(=O)c3c(c2cc1Cl)CCC3)NCC(O)c1ccccc1 (centres undefined) | 648 | 7 | 0 | -19 | /
COc1ccccc1C(=O)NCCNc1ccc([N+](=O)[O-])cc1Cl | 192 | 456* | 1 | -4 | -1
Cc1nc2nc[nH]n2c(=O)c1NS(=O)(=O)c1ccc([N+](=O)[O-])cc1 | 502 | 487* | 0 | -1 | 0
CN(C)C(=O)CN1C(=O)c2cccc3cccc1c23 | 433 | + | -34 | -6 | 0
Cc1cccc(NC(=S)NC(=O)/C=C/c2ccco2)c1 | 400 | 706* | 3 | -22 | -1
Cc1ccc(NC(=O)C2CCN(S(=O)(=O)c3ccc4c(c3)OCCO4)CC2)nc1 | i | -2 | 0 | -6 | /
O=C(Nc1ccc2ccccc2c1)N1CCCN(CCOc2ccccc2)CC1 | 334 | 425* | 0 | 6 | 0
COc1ccc(NC(=O)CSc2nnc3ccc(-c4ccccn4)nn23)cc1 | 426 | 80 | 0 | 3 | /
CCOCCn1c(-c2ccc(OC)cc2)nc2ccccc21 | 388 | 477* | 1 | -1 | 0
COc1ccc(C(=O)N2CCCN(C)CC2)cc1S(=O)(=O)N(C)Cc1ccccc1 | 426 | -13 | / | 0 | /
CCCN1CCN(C(=O)Nc2ccc(OCC)cc2)CC1 | 189 | 32 | 0 | 12 | /
COCCN1C=C(C(=O)OC)C(c2cc3c(cc2Br)OCO3)C(C(=O)OC)=C1 | 239 | 557* | 0 | -1 | 0
O=C(NCCCN1CCOCC1)C1Cc2c(ccc3ccccc23)O1 (centres undefined) | 495 | 19 | 1 | -1 | /
COc1ccccc1CNC(=O)CCC(=O)Nc1nnc(C(C)C)s1 | 595 | 928* | 0 | -1 | 0
Cc1ccc(C(C(=O)Nc2ccc3c(c2)OCO3)N(C)C(=O)/C=C\c2ccc3c(c2)OCO3)cc1 (centres undefined) | 195 | 383* | -1 | -15 | 0
Cc1cc(C)c[n+](-c2nc3ccccc3nc2[N-]S(=O)(=O)c2ccc(Br)s2)c1 | 214 | 379* | 0 | 9 | 0

Source: PubChem BioAssay (several laboratories)
